Measured values as given in ChEMBL document CHEMBL1148487, “Chemical and functional identification and characterization of novel sulfated alpha-conotoxins from the cone snail Conus anemone” (J Med Chem, 2004).
Residues, ends and D or L forms follow the SMILES beside them.

Legend:
[1] = target: Neuronal acetylcholine receptor; alpha3/beta2 (Rattus norvegicus, UniProt P04757+P12390); assay: Inhibition of rat Nicotinic acetylcholine receptor alpha3-beta2 expressed in Xenopus Oocytes; type: cell-based
How it was run: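 Rat nAChR subunit cRNAs (50 nL, 5–50 ng/µL) injected into Xenopus oocytes, kept at 19 °C in ND96 pH 7.4 with gentamycin; two-electrode voltage clamp at −70 mV, 2–10 days post-injection. Peptide added to static bath, 3–10 min before agonist; sub-1 nM also perfused 10–15 min. IC50 from fitted concentration–response curves with Hill slope.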

[2] = Inhibition ratio of rat alpha 3 beta 2 nicotinic acetylcholine receptor (nAChR) to that of at alpha 7 nicotinic acetylcholine receptor (nAChR)

Chain of Neuronal acetylcholine receptor; alpha3/beta2 (P04757 whole entry, the tested form may be a part): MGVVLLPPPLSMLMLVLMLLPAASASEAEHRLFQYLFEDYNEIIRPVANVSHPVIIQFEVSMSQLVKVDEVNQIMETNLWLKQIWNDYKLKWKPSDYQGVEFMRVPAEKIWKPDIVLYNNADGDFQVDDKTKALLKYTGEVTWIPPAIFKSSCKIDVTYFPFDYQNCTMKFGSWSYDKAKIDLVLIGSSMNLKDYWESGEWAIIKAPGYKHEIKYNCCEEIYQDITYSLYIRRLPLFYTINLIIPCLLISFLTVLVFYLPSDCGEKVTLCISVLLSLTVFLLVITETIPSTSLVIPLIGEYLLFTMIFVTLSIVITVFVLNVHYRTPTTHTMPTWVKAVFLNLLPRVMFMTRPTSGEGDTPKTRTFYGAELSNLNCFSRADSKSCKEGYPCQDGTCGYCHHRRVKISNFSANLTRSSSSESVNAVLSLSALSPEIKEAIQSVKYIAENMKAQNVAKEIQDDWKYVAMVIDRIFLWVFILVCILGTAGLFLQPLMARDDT
Chain of Neuronal acetylcholine receptor; alpha3/beta2 (P12390 whole entry, the tested form may be a part): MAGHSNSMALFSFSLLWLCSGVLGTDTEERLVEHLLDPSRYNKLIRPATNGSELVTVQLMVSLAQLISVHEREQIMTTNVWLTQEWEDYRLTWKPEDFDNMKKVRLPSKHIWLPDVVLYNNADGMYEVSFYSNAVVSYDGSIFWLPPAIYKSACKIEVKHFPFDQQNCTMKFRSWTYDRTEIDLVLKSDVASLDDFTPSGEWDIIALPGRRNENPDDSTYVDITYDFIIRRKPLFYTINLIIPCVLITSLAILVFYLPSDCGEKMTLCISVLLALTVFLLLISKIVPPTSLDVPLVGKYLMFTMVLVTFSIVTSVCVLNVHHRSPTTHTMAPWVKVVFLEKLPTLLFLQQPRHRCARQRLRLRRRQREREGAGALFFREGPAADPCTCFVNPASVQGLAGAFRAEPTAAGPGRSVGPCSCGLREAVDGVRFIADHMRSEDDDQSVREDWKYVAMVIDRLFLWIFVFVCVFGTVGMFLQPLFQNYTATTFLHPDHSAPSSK

CC(C)C[C@@H](NC(=O)[C@@H](CO)NC(=O)[C@@H](CS)NC(=O)[C@@H](CS)NC(=O)CN)C(=O)N1CCC[C@H]1C(=O)N1CCC[C@H]1C(=O)N[C@@H](CS)C(=O)N[C@@H](C)C(=O)N[C@@H](C)C(=O)N[C@@H](CC(N)=O)C(=O)N[C@@H](CC(N)=O)C(=O)N1CCC[C@@H]1C(=O)N[C@@H](CC(=O)O)C(=O)N[C@@H](Cc1ccc(O)cc1)C(=O)N[C@@H](CS)C(N)=O
IC50 [1]: 0.099 µM | Ratio [2]: 7.9

CC[C@H](C)[C@H](N)C(=O)N[C@@H](CCCN=C(N)N)C(=O)N[C@@H](CC(=O)O)C(=O)N[C@@H](CC(C(=O)O)C(=O)O)C(=O)N[C@@H](CS)C(=O)N[C@@H](CS)C(=O)N[C@@H](CO)C(=O)N[C@@H](CC(N)=O)C(=O)N1CCC[C@H]1C(=O)N[C@@H](C)C(=O)N[C@@H](CS)C(=O)N[C@@H](CCCN=C(N)N)C(=O)N[C@H](C(=O)N[C@@H](CC(N)=O)C(=O)N[C@@H](CC(N)=O)C(=O)N1C[C@H](O)C[C@H]1C(=O)N[C@@H](Cc1c[nH]cn1)C(=O)N[C@H](C(=O)N[C@@H](CS)C(N)=O)C(C)C)C(C)C (HELM PEPTIDE1{I.R.D.[O=C(O)C(C[C@H](N[*:1])C(=O)[*:2])C(=O)O].C.C.S.N.P.A.C.R.V.N.N.[Hyp].H.V.C.[am]}$$$$V2.0)
IC50 [1]: 0.01 µM | Ratio [2]: 0.2

CC(C)C[C@@H](NC(=O)[C@@H](CO)NC(=O)[C@@H](CS)NC(=O)[C@@H](CS)NC(=O)CN)C(=O)N1CCC[C@H]1C(=O)N1CCC[C@H]1C(=O)N[C@@H](CS)C(=O)N[C@@H](C)C(=O)N[C@@H](C)C(=O)N[C@@H](CC(N)=O)C(=O)N[C@@H](CC(N)=O)C(=O)N1CCC[C@@H]1C(=O)N[C@@H](CC(=O)O)C(=O)N[C@@H](Cc1ccc(S)cc1)C(=O)N[C@@H](CS)C(N)=O
IC50 [1]: 0.0096 µM | Ratio [2]: 0.04
